{"source": "ChEMBL document CHEMBL5058577", "about": "“EUbOPEN Chemogenomics Library 2 (Multiplex)” (2022)", "format_in_all_cases": "toxicity, cell-based", "key": {"Fibroblast": {"test_system": "Fibroblast", "assay": "Multiplex assay against human fibroblast", "settings": "10 µM, compound concentration 10 uM", "in_short": "(§1)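 With compound added, live cells were imaged on a CQ1 microscope at 37°C and 5% CO2; staining with Hoechst33342, BioTracker Green Microtubule Cytoskeleton Dye, MitoTracker Red and Annexin V Alexa Fluor 680 had been done at seeding. The CellPathfinder machine-learning gating scheme split cells into Hoechst high-intensity objects or normal cells, normal cells into healthy, pyknosed or fragmented nuclei, and pyknosed cells into mitotic or apoptotic. The tubulin, mitochondrial-mass and membrane-permeability phenotypes are per cents of healthy-nucleus cells.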"}, "HEK-293T": {"test_system": "HEK-293T", "assay": "Multiplex assay against HEK293T", "settings": "human, 10 µM, compound concentration 10 uM", "in_short": "as §1"}, "U2OS": {"test_system": "U2OS", "assay": "Multiplex assay against U2OS", "settings": "human, 10 µM, compound concentration 10 uM", "in_short": "as §1"}}, "note": "Where “and” joins values, the source holds several entries; their conditions need not be identical. Equal entries are not always repeated."}
{"compound": "CCC(=O)N1CCN(c2ccc(-n3c(=O)ccc4cnc5ccc(-c6cnc7ccccc7c6)cc5c43)cc2C(F)(F)F)CC1", "note": "[TORIN1]", "values": [{"measurement": "Population Healthy Nuclei (%)", "setting": "Fibroblast; 12 h, replicate 1", "result": "60% and 61%"}, {"measurement": "Population Mitotic Cells (%)", "setting": "Fibroblast; 12 h, replicate 1", "result": "72% and 76%"}, {"measurement": "Population Normal (%)", "setting": "Fibroblast; 12 h, replicate 1", "result": "94% and 95%"}, {"measurement": "Population Tubulin-Different-Phenotype (%)", "setting": "Fibroblast; 12 h, replicate 1", "result": "62% and 53%"}, {"measurement": "Total Cell Count", "setting": "Fibroblast; 12 h, replicate 1", "result": "155 and 135"}, {"measurement": "Population Healthy Nuclei (%)", "setting": "Fibroblast; 12 h, replicate 2", "result": 44, "unit": "%"}, {"measurement": "Population Mitotic Cells (%)", "setting": "Fibroblast; 12 h, replicate 2", "result": "65% and 66%"}, {"measurement": "Population Normal (%)", "setting": "Fibroblast; 12 h, replicate 2", "result": 90, "unit": "%"}, {"measurement": "Population Tubulin-Different-Phenotype (%)", "setting": "Fibroblast; 12 h, replicate 2", "result": 64, "unit": "%"}, {"measurement": "Total Cell Count", "setting": "Fibroblast; 12 h, replicate 2", "result": "131 and 150"}, {"measurement": "Population Healthy Nuclei (%)", "setting": "Fibroblast; 24 h, replicate 1", "result": 64, "unit": "%"}, {"measurement": "Population Mitotic Cells (%)", "setting": "Fibroblast; 24 h, replicate 1", "result": "66% and 50%"}, {"measurement": "Population Normal (%)", "setting": "Fibroblast; 24 h, replicate 1", "result": "96% and 94%"}, {"measurement": "Population Tubulin-Different-Phenotype (%)", "setting": "Fibroblast; 24 h, replicate 1", "result": "62% and 48%"}, {"measurement": "Total Cell Count", "setting": "Fibroblast; 24 h, replicate 1", "result": "137 and 135"}, {"measurement": "Population Healthy Nuclei (%)", "setting": "Fibroblast; 24 h, replicate 2", "result": "57% and 45%"}, {"measurement": "Population Mitotic Cells (%)", "setting": "Fibroblast; 24 h, replicate 2", "result": "56% and 77%"}, {"measurement": "Population Normal (%)", "setting": "Fibroblast; 24 h, replicate 2", "result": "93% and 95%"}, {"measurement": "Population Tubulin-Different-Phenotype (%)", "setting": "Fibroblast; 24 h, replicate 2", "result": "59% and 60%"}, {"measurement": "Total Cell Count", "setting": "Fibroblast; 24 h, replicate 2", "result": "128 and 150"}, {"measurement": "Population Healthy Nuclei (%)", "setting": "Fibroblast; 48 h, replicate 1", "result": "72% and 71%"}, {"measurement": "Population Mitotic Cells (%)", "setting": "Fibroblast; 48 h, replicate 1", "result": 50, "unit": "%"}, {"measurement": "Population Normal (%)", "setting": "Fibroblast; 48 h, replicate 1", "result": "96% and 97%"}, {"measurement": "Population Tubulin-Different-Phenotype (%)", "setting": "Fibroblast; 48 h, replicate 1", "result": "67% and 54%"}, {"measurement": "Total Cell Count", "setting": "Fibroblast; 48 h, replicate 1", "result": "127 and 124"}, {"measurement": "Population Healthy Nuclei (%)", "setting": "Fibroblast; 48 h, replicate 2", "result": "62% and 46%"}, {"measurement": "Population Mitotic Cells (%)", "setting": "Fibroblast; 48 h, replicate 2", "result": 46, "unit": "%"}, {"measurement": "Population Normal (%)", "setting": "Fibroblast; 48 h, replicate 2", "result": "95% and 98%"}, {"measurement": "Population Tubulin-Different-Phenotype (%)", "setting": "Fibroblast; 48 h, replicate 2", "result": "61% and 77%"}, {"measurement": "Total Cell Count", "setting": "Fibroblast; 48 h, replicate 2", "result": "136 and 147"}, {"measurement": "Population Apoptotic (%)", "setting": "HEK-293T; 12 h, replicate 1", "result": "71% and 67%"}, {"measurement": "Population Healthy Nuclei (%)", "setting": "HEK-293T; 12 h, replicate 1", "result": "76% and 71%"}, {"measurement": "Population Membrane Permeable-Phenotype (%)", "setting": "HEK-293T; 12 h, replicate 1", "result": 0, "unit": "%"}, {"measurement": "Population Mitochondria Different-Phenotype (%)", "setting": "HEK-293T; 12 h, replicate 1", "result": "78% and 76%"}, {"measurement": "Population Normal (%)", "setting": "HEK-293T; 12 h, replicate 1", "result": 88, "unit": "%"}, {"measurement": "Population Tubulin-Different-Phenotype (%)", "setting": "HEK-293T; 12 h, replicate 1", "result": 40, "unit": "%"}, {"measurement": "Total Cell Count", "setting": "HEK-293T; 12 h, replicate 1", "result": "373 and 299"}, {"measurement": "Population Apoptotic (%)", "setting": "HEK-293T; 12 h, replicate 2", "result": "51% and 57%"}, {"measurement": "Population Healthy Nuclei (%)", "setting": "HEK-293T; 12 h, replicate 2", "result": 79, "unit": "%"}, {"measurement": "Population Mitochondria Different-Phenotype (%)", "setting": "HEK-293T; 12 h, replicate 2", "result": 87, "unit": "%"}, {"measurement": "Population Mitotic Cells (%)", "setting": "HEK-293T; 12 h, replicate 2", "result": "48% and 42%"}, {"measurement": "Population Normal (%)", "setting": "HEK-293T; 12 h, replicate 2", "result": 92, "unit": "%"}, {"measurement": "Population Tubulin-Different-Phenotype (%)", "setting": "HEK-293T; 12 h, replicate 2", "result": 37, "unit": "%"}, {"measurement": "Total Cell Count", "setting": "HEK-293T; 12 h, replicate 2", "result": "266 and 321"}, {"measurement": "Population Apoptotic (%)", "setting": "HEK-293T; 24 h, replicate 1", "result": 45, "unit": "%"}, {"measurement": "Population Healthy Nuclei (%)", "setting": "HEK-293T; 24 h, replicate 1", "result": "75% and 74%"}, {"measurement": "Population Membrane Permeable-Phenotype (%)", "setting": "HEK-293T; 24 h, replicate 1", "result": 0, "unit": "%"}, {"measurement": "Population Mitochondria Different-Phenotype (%)", "setting": "HEK-293T; 24 h, replicate 1", "result": "75% and 81%"}, {"measurement": "Population Mitotic Cells (%)", "setting": "HEK-293T; 24 h, replicate 1", "result": "46% and 54%"}, {"measurement": "Population Normal (%)", "setting": "HEK-293T; 24 h, replicate 1", "result": "86% and 90%"}, {"measurement": "Population Tubulin-Different-Phenotype (%)", "setting": "HEK-293T; 24 h, replicate 1", "result": "43% and 44%"}, {"measurement": "Total Cell Count", "setting": "HEK-293T; 24 h, replicate 1", "result": "337 and 289"}, {"measurement": "Population Apoptotic (%)", "setting": "HEK-293T; 24 h, replicate 2", "result": "44% and 58%"}, {"measurement": "Population Mitochondria Different-Phenotype (%)", "setting": "HEK-293T; 24 h, replicate 2", "result": "82% and 86%"}, {"measurement": "Population Mitotic Cells (%)", "setting": "HEK-293T; 24 h, replicate 2", "result": "55% and 41%"}, {"measurement": "Population Normal (%)", "setting": "HEK-293T; 24 h, replicate 2", "result": "77% and 71%"}, {"measurement": "Population Tubulin-Different-Phenotype (%)", "setting": "HEK-293T; 24 h, replicate 2", "result": "33% and 57%"}, {"measurement": "Total Cell Count", "setting": "HEK-293T; 24 h, replicate 2", "result": "225 and 283"}, {"measurement": "Population Apoptotic (%)", "setting": "HEK-293T; 48 h, replicate 1", "result": "56% and 69%"}, {"measurement": "Population Healthy Nuclei (%)", "setting": "HEK-293T; 48 h, replicate 1", "result": "70% and 72%"}, {"measurement": "Population Membrane Permeable-Phenotype (%)", "setting": "HEK-293T; 48 h, replicate 1", "result": 0, "unit": "%"}, {"measurement": "Population Mitochondria Different-Phenotype (%)", "setting": "HEK-293T; 48 h, replicate 1", "result": "77% and 75%"}, {"measurement": "Population Mitotic Cells (%)", "setting": "HEK-293T; 48 h, replicate 1", "result": 43, "unit": "%"}, {"measurement": "Population Normal (%)", "setting": "HEK-293T; 48 h, replicate 1", "result": "73% and 80%"}, {"measurement": "Population Tubulin-Different-Phenotype (%)", "setting": "HEK-293T; 48 h, replicate 1", "result": "47% and 35%"}, {"measurement": "Total Cell Count", "setting": "HEK-293T; 48 h, replicate 1", "result": "292 and 275"}, {"measurement": "Population Apoptotic (%)", "setting": "HEK-293T; 48 h, replicate 2", "result": "68% and 58%"}, {"measurement": "Population Healthy Nuclei (%)", "setting": "HEK-293T; 48 h, replicate 2", "result": 56, "unit": "%"}, {"measurement": "Population Membrane Permeable-Phenotype (%)", "setting": "HEK-293T; 48 h, replicate 2", "result": 1, "unit": "%"}, {"measurement": "Population Mitochondria Different-Phenotype (%)", "setting": "HEK-293T; 48 h, replicate 2", "result": "80% and 82%"}, {"measurement": "Population Mitotic Cells (%)", "setting": "HEK-293T; 48 h, replicate 2", "result": 41, "unit": "%"}, {"measurement": "Population Normal (%)", "setting": "HEK-293T; 48 h, replicate 2", "result": "38% and 36%"}, {"measurement": "Population Tubulin-Different-Phenotype (%)", "setting": "HEK-293T; 48 h, replicate 2", "result": "37% and 58%"}, {"measurement": "Total Cell Count", "setting": "HEK-293T; 48 h, replicate 2", "result": "235 and 234"}, {"measurement": "Population Apoptotic (%)", "setting": "U2OS; 12 h, replicate 1", "result": "68% and 85%"}, {"measurement": "Population Healthy Nuclei (%)", "setting": "U2OS; 12 h, replicate 1", "result": 55, "unit": "%"}, {"measurement": "Population Normal (%)", "setting": "U2OS; 12 h, replicate 1", "result": "98% and 96%"}, {"measurement": "Total Cell Count", "setting": "U2OS; 12 h, replicate 1", "result": "288 and 258"}, {"measurement": "Population Apoptotic (%)", "setting": "U2OS; 12 h, replicate 2", "result": "76% and 92%"}, {"measurement": "Population Healthy Nuclei (%)", "setting": "U2OS; 12 h, replicate 2", "result": "71% and 61%"}, {"measurement": "Total Cell Count", "setting": "U2OS; 12 h, replicate 2", "result": "109 and 101"}, {"measurement": "Population Apoptotic (%)", "setting": "U2OS; 24 h, replicate 1", "result": "77% and 84%"}, {"measurement": "Population Healthy Nuclei (%)", "setting": "U2OS; 24 h, replicate 1", "result": "54% and 55%"}, {"measurement": "Population Normal (%)", "setting": "U2OS; 24 h, replicate 1", "result": "98% and 96%"}, {"measurement": "Total Cell Count", "setting": "U2OS; 24 h, replicate 1", "result": "287 and 256"}, {"measurement": "Population Apoptotic (%)", "setting": "U2OS; 24 h, replicate 2", "result": "73% and 83%"}, {"measurement": "Population Healthy Nuclei (%)", "setting": "U2OS; 24 h, replicate 2", "result": 72, "unit": "%"}, {"measurement": "Population Normal (%)", "setting": "U2OS; 24 h, replicate 2", "result": 97, "unit": "%"}, {"measurement": "Total Cell Count", "setting": "U2OS; 24 h, replicate 2", "result": "115 and 106"}, {"measurement": "Population Apoptotic (%)", "setting": "U2OS; 48 h, replicate 1", "result": "78% and 72%"}, {"measurement": "Population Healthy Nuclei (%)", "setting": "U2OS; 48 h, replicate 1", "result": "44% and 39%"}, {"measurement": "Population Normal (%)", "setting": "U2OS; 48 h, replicate 1", "result": "93% and 97%"}, {"measurement": "Total Cell Count", "setting": "U2OS; 48 h, replicate 1", "result": "300 and 270"}, {"measurement": "Population Apoptotic (%)", "setting": "U2OS; 48 h, replicate 2", "result": "82% and 81%"}, {"measurement": "Total Cell Count", "setting": "U2OS; 48 h, replicate 2", "result": "147 and 123"}]}
